Data from ChEMBL document CHEMBL1138850, “Synthesis of 2-methyl-3-indolylacetic derivatives as anti-inflammatory agents that inhibit preferentially cyclooxygenase 1 without gastric damage” (2006).
Calls of active or inactive are those of the source. No cut-off for these calls is given here.

Assays:
[1] = target: T1, Prostaglandin G/H synthase 1 (Mus musculus) (UniProt P22437); assay: Activity at COX1 assessed as inhibition of arachidonic acid-induced PGE2 production in J774 cells at 0.1 uM; type: cell-based
T1 sequence (whole entry): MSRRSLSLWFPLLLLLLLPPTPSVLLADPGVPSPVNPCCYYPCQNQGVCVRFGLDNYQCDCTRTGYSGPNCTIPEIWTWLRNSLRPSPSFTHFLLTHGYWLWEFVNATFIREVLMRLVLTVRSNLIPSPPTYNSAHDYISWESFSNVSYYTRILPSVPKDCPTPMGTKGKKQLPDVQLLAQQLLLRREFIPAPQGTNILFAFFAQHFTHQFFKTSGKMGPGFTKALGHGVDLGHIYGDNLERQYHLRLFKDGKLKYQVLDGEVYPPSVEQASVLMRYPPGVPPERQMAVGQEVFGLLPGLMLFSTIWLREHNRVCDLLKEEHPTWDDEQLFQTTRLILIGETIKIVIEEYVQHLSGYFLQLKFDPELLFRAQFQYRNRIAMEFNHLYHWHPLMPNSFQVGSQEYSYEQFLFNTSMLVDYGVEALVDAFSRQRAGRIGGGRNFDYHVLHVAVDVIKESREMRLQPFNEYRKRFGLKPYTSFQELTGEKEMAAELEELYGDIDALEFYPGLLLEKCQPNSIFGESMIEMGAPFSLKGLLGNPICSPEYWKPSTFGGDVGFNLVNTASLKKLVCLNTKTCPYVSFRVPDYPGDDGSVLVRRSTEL
In short: (§1)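 Murine J774 macrophages were grown in DMEM with 10% FBS, adhered for 2 h at 37 °C, then switched to serum-free medium. Cells were pretreated with compound (0.01-100 µM, ethanol vehicle) for 15 min, then given 15 µM arachidonic acid for 30 min at 37 °C. Supernatant PGE2 was measured by radioimmunoassay. Triplicate wells; % inhibition vs control, mean of three experiments.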

[2] = target: T1, Prostaglandin G/H synthase 1 (Mus musculus); assay: Activity at COX1 assessed as inhibition of arachidonic acid-induced PGE2 production in J774 cells at 0.01 uM; type: cell-based; in short: as §1
[3] = target: T1, Prostaglandin G/H synthase 1 (Mus musculus); assay: Activity at COX1 assessed as inhibition of arachidonic acid-induced PGE2 production in J774 cells at 10 uM; type: cell-based; in short: as §1
[4] = target: T1, Prostaglandin G/H synthase 1 (Mus musculus); assay: Activity at COX1 assessed as inhibition of arachidonic acid-induced PGE2 production in J774 cells at 100 uM; type: cell-based; in short: as §1
[5] = target: T1, Prostaglandin G/H synthase 1 (Mus musculus); assay: Activity at COX1 assessed as inhibition of arachidonic acid-induced PGE2 production in J774 cells at 1 uM; type: cell-based; in short: as §1
Rattus norvegicus = assay: Gastric damage in rat at 100 mg/kg, po by GI damage assay; type: functional
In short: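 Rats (120-140 g) were fasted 18 h with water allowed, then dosed orally at 100 mg/kg; a vehicle group was included, six rats per group. After 5 h, stomachs were excised under pentobarbital. A blinded observer summed lesion lengths in mm per stomach. Analysis: Kruskal-Wallis with Dunn's post-test.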

Mus musculus [6] = assay: Antiinflammatory activity in carrageenan-induced mouse paw edema; type: functional, organism-based
In short: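 Mice (18-20 g), lightly anesthetized with enflurane, were dosed 1 h before subplantar 1% carrageenan in the left footpad. Paw volume was read by hydroplethysmometer before injection and at 2, 4, 6, 24, 48 and 72 h. Edema was taken as the increase over basal volume.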

[7] = target: T1, Prostaglandin G/H synthase 1 (Mus musculus); assay: Activity at COX1 assessed as inhibition of arachidonic acid-induced PGE2 production in J774 cells; type: cell-based; in short: as §1
Mus musculus [8] = organism: Mus musculus; assay: Analgesic activity in mouse by formalin paw licking assay at 0-15 mins; type: functional, organism-based
In short: (§2)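 Mice (18-20 g) were dosed 1 h before intraplantar 5% formalin (10 µL), given under light enflurane anesthesia. A blinded observer scored paw licking in two phases: 0-15 min and 15-45 min.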

[9] = target: T2, Prostaglandin G/H synthase 2 (Mus musculus) (UniProt Q05769); assay: Activity at COX2 assessed as inhibition of arachidonic acid-induced PGE2 production in LPS-stimulated J774 cells at 100 uM; type: cell-based
T2 sequence (whole entry): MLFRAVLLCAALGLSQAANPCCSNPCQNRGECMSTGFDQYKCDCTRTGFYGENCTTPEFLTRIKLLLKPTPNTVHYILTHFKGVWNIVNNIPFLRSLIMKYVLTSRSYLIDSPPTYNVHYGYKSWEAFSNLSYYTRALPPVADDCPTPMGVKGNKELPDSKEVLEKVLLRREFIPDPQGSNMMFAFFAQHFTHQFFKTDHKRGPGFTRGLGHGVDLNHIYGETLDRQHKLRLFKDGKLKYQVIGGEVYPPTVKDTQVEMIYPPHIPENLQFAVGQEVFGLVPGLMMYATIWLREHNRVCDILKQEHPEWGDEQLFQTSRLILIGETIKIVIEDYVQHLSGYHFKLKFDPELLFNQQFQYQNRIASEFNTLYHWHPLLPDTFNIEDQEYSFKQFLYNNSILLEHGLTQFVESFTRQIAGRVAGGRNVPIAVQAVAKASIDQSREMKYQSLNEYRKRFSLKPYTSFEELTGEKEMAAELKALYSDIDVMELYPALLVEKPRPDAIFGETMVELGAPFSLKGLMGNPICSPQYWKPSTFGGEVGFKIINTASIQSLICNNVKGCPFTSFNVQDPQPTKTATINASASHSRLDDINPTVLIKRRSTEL
In short: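 J774 cells were induced with S. typhosa LPS (10 µg/mL, 24 h) to express COX-2. Medium was replaced with fresh medium holding 15 µM arachidonic acid, with or without compound (0.01-100 µM, ethanol vehicle), for 30 min at 37 °C. Supernatant PGE2 was measured by radioimmunoassay. Triplicate wells; % inhibition vs control, mean of three experiments.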

Mus musculus [10] = organism: Mus musculus; assay: Analgesic activity in mouse by formalin paw licking assay at 15-45 mins; type: functional, organism-based; in short: as §2
Mus musculus [11] = organism: Mus musculus; assay: Analgesic activity in Swiss mouse by acetic acid-induced writhing test; type: functional, organism-based
In short: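 Male mice (25-30 g) received 0.6% acetic acid intraperitoneally and were caged singly. Writhes were counted over 15 min, starting from the first writhing movement.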

Compound: Cc1c(CC(=O)O)c2cc(O)ccc2n1C1CCN(C)CC1
- Activity [1]: inactive
- Activity [2]: inactive
- Activity [3]: inactive
- Activity [4]: inactive
- Activity [5]: inactive

Compound: CCOC(=O)Cc1c(C)n(C2CCN(C)CC2)c2ccc(OC(C)=O)cc12
- Activity [1]: inactive
- Activity [2]: inactive
- Activity [3]: inactive
- Activity [4]: inactive
- Activity [5]: inactive

Compound: COc1ccc2c(c1)c(CC(=O)O)c(C)n2C(=O)c1ccc(Cl)cc1 [INDOMETHACIN]
- Activity (Rattus norvegicus): 50 mm
- Activity (Mus musculus [6]): Active
- inhibition [3]: 75%
- inhibition [4]: 88%
- Activity [7]: Dose-dependent effect

Compound: CCOC(=O)Cc1c(C)n(C2CCN(C)CC2)c2ccc(OC)cc12
- Activity (Mus musculus [8]): inactive
- inhibition [9]: 24%
- Activity (Rattus norvegicus): 0.6 mm
- Activity (Mus musculus [6]): Active
- inhibition [3]: 37%
- Activity (Mus musculus [10]): Active
- inhibition [4]: 58%
- Activity (Mus musculus [11]): Dose-dependent effect
- Activity [7]: Dose-dependent effect

Compound: COc1ccc2c(c1)c(CC(=O)O)c(C)n2C1CCN(C)CC1
- Activity (Mus musculus [8]): inactive
- Activity (Rattus norvegicus): inactive
- Activity (Mus musculus [6]): Active
- inhibition [3]: 57%
- Activity (Mus musculus [10]): Active
- inhibition [4]: 64%
- Activity (Mus musculus [11]): Dose-dependent effect
- Activity [7]: Dose-dependent effect
